According to ChEMBL document CHEMBL1126247, “Iodoaminopotentidine and related compounds: a new class of ligands with high affinity and selectivity for the histamine H2 receptor” (J Med Chem, 1992):
Each block holds one molecule with its values, some of them ahead of it.

How the values were obtained:
[1] = target: Histamine H2 receptor (Cavia porcellus) (UniProt P47747); assay: Inhibition of the positive chronotropic response (histamine H2 receptor antagonism) of guinea pig right atrium relative to cimetidine.; format: functional, tissue-based; details: Cardiac atrium
Histamine H2 receptor (Cavia porcellus), sequence (P47747 whole entry): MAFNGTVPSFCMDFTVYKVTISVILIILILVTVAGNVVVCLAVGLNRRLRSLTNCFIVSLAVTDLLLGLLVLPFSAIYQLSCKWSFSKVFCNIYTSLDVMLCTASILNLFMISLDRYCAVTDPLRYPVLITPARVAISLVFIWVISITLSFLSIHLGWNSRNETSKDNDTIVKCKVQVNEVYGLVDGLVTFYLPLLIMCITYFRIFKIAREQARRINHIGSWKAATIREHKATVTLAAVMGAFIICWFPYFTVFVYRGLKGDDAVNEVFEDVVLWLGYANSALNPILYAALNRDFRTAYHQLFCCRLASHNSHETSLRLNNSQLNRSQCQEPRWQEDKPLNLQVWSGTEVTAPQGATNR

[2] = target: Histamine H2 receptor (Cavia porcellus) (UniProt P47747); assay: Histamine H2 receptor antagonistic activity at a concentration of 0.03 and 1 uM on the isolated guinea pig right atrium.; format: functional, tissue-based; details: Cardiac atrium
[3] = target: Histamine H2 receptor (Cavia porcellus) (UniProt P47747); details: Cardiac atrium
[4] = target: Histamine H2 receptor (Cavia porcellus) (UniProt P47747); assay: Potency to inhibit the positive chronotropic response (H2-antagonism) of guinea pig right atrium relative to cimetidine.; format: functional, tissue-based; details: Cardiac atrium
[5] = target: Histamine H1 receptor (Cavia porcellus) (UniProt P31389); assay: Histamine H1 receptor antagonistic activity on the isolated guinea pig ileum determined by Schild plot.
Target sequence in this assay (P31389 whole entry, looked up): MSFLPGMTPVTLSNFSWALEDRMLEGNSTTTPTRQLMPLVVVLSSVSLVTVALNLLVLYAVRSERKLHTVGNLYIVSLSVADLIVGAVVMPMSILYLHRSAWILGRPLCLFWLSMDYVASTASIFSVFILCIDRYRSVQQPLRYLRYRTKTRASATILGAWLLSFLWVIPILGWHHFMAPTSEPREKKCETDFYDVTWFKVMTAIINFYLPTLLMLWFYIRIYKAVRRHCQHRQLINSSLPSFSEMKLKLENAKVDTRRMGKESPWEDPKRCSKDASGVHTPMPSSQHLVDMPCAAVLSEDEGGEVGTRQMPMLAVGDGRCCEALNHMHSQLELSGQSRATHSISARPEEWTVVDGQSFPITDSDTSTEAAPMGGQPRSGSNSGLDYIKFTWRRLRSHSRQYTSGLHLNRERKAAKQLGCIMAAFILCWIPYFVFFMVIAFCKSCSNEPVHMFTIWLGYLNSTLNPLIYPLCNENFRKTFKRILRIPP

[6] = target: Muscarinic acetylcholine receptor M3 (Cavia porcellus) (UniProt Q8VH26); details: 10 uM
Muscarinic acetylcholine receptor M3 (Cavia porcellus), sequence (Q8VH26 1-587): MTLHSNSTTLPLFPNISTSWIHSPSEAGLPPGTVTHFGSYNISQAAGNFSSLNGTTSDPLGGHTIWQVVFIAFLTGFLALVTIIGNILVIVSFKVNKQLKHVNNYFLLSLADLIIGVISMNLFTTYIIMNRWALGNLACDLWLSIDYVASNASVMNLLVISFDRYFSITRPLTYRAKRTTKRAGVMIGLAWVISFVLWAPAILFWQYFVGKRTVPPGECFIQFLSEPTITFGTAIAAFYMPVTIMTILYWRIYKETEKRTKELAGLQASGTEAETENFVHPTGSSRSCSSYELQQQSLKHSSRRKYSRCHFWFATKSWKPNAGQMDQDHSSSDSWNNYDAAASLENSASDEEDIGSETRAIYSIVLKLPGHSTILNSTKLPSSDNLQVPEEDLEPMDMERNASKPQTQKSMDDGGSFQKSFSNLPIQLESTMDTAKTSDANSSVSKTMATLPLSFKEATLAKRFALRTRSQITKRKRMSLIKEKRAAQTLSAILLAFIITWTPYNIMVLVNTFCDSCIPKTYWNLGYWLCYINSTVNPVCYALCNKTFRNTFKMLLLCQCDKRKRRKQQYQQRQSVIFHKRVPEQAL

[7] = target: Histamine H2 receptor (Cavia porcellus) (UniProt P47747); assay: Histamine H2 receptor antagonistic activity at a concentration of 0.3 uM on the isolated guinea pig right atrium; format: functional, tissue-based; details: Cardiac atrium
[8] = target: Histamine H2 receptor (Cavia porcellus) (UniProt P47747); assay: Histamine H2 receptor antagonistic activity at a concentration of 0.1 uM on the isolated guinea pig right atrium.; format: functional, tissue-based; details: Cardiac atrium
[9] = target: Adrenergic receptor alpha-1 (Rattus norvegicus) (UniProt P15823+P23944+P43140); assay: (§1) Alpha-1 adrenergic receptor antagonistic activity on the rat aorta determined by Schild plot.; format: functional, tissue-based
Procedure, shortened: (§2)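 Endothelium-denuded thoracic aortic rings from the same rats, mounted isometrically, resting force 20 mN. Equilibration 140 min with two primings of 0.1 μM (R)-phenylephrine. Cumulative (R)-phenylephrine (0.003-10 μM) curves recorded with 1 μM (±)-propranolol present.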

[10] = target: Beta-1 adrenergic receptor (Cavia porcellus) (UniProt B0FL73); assay: Beta-1 Adrenergic receptor antagonistic activity at concentrations of 10 and 30 uM on the isolated guinea pig right atrium.; format: functional, tissue-based; details: Cardiac atrium
Beta-1 adrenergic receptor (Cavia porcellus), sequence (B0FL73 1-467): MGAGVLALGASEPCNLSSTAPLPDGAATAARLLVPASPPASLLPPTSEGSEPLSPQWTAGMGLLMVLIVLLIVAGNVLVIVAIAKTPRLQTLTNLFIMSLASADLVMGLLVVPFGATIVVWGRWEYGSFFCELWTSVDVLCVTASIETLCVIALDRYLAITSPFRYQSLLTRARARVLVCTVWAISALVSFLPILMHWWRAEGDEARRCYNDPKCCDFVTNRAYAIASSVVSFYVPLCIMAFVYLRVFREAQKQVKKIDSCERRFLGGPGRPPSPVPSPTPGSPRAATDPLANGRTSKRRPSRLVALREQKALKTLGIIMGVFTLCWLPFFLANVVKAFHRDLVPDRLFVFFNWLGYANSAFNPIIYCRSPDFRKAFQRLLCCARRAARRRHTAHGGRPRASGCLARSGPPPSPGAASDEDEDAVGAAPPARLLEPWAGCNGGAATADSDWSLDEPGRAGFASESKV
Procedure, shortened: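 Spontaneously beating guinea pig right atrium, isometric recording of chronotropic response. Cumulative isoprenaline (0.1-30 nM) curves as reference agonist. Incubation handled as in the H2 protocol. pK_B = -log[antagonist] + log(concentration ratio - 1).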

[11] = target: Serotonin 2 (5-HT2) receptor (Rattus norvegicus, UniProt P30994+P08909+P14842); assay: (§3) 5-hydroxytryptamine 2 receptor antagonistic activity on the rat tail artery determined by Schild plot.; format: functional, tissue-based
Procedure, shortened: (§4)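 Endothelium-denuded ventral tail artery segments from male Wistar rats (280-350 g), resting force 5 mN, 120 min equilibration with one 1 μM 5-HT priming. Two to three cumulative 5-HT (0.01-10 μM) curves per preparation.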

[12] = target: Histamine H2 receptor (Cavia porcellus) (UniProt P47747); assay: Histamine H2 receptor antagonistic activity on the isolated guinea pig right atrium determined by Schild plot.; format: functional, tissue-based; details: Cardiac atrium
[13] = target: Serotonin 2 (5-HT2) receptor (Rattus norvegicus) (UniProt P30994+P08909+P14842); assay: as §3; format: functional, tissue-based; procedure, shortened: as §4
Serotonin 2 (5-HT2) receptor (Rattus norvegicus), sequence (P08909 whole entry, looked up): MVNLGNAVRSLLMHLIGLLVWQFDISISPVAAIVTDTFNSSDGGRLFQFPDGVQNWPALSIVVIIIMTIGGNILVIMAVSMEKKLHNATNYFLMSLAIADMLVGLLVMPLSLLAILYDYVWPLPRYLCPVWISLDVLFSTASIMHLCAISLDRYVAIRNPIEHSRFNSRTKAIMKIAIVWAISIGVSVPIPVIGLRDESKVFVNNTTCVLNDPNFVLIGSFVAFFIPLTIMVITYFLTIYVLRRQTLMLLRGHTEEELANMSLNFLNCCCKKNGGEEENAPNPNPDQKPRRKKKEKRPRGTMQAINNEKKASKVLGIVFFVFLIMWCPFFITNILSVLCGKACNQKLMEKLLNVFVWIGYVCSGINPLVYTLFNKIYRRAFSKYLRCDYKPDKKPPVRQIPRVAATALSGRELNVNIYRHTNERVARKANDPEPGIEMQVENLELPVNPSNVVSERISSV
Serotonin 2 (5-HT2) receptor (Rattus norvegicus), sequence (P14842 whole entry, looked up): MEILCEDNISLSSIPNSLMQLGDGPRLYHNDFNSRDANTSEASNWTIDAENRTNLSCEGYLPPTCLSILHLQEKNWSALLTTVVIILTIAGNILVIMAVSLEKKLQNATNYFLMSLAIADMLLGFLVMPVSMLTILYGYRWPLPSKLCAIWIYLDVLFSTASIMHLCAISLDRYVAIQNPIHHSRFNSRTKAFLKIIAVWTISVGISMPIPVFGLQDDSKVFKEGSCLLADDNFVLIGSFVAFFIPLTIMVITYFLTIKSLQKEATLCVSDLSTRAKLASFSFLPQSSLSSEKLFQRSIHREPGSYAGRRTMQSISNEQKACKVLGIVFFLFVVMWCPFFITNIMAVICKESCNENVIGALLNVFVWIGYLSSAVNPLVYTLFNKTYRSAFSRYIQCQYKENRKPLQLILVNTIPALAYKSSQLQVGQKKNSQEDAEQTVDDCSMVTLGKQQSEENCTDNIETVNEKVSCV
Serotonin 2 (5-HT2) receptor (Rattus norvegicus), sequence (P30994 whole entry, looked up): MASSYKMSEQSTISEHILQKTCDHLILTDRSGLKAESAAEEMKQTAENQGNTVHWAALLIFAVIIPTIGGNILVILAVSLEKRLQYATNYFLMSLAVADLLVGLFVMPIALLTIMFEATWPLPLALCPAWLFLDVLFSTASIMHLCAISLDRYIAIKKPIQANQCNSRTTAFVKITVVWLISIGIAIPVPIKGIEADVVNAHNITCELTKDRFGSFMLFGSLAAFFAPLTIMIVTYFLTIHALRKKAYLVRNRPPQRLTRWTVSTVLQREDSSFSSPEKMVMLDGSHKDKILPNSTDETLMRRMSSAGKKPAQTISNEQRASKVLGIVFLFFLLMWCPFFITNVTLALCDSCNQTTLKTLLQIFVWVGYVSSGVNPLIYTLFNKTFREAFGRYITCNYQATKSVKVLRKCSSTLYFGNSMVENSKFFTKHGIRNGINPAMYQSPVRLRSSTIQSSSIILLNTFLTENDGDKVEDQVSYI

[14] = target: Muscarinic acetylcholine receptor M3 (Cavia porcellus) (UniProt Q8VH26); assay: muscarinic acetylcholine receptor M3 antagonistic activity at concentrations of 10 and 30 uM on the isolated guinea pig iluem.; format: functional
Procedure, shortened: (§5)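 Guinea pig proximal ileum, isotonic recording under a 10 mN load in gassed Tyrode's solution. Cumulative carbachol (3-300 nM) curves as reference agonist. Antagonist incubated 10 min. pK_B calculated from concentration ratio, or pA2 by Schild plot.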

[15] = target: Histamine H1 receptor (Cavia porcellus) (UniProt P31389); assay: Histamine H1 receptor antagonistic activity at a concentration of 3 and 10 uM on the isolated guinea pig iluem.; format: functional
Procedure, shortened: (§6)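 Whole proximal guinea pig ileum segments in Tyrode's solution gassed with 95% O2/5% CO2, isotonic recording at 10 mN load. Cumulative histamine (0.01-3 μM) curves. Antagonist applied 10 min before the curve. pK_B from concentration ratio, or pA2 by Schild plot.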
Target sequence in this assay (P31389 whole entry): as the sequence (P31389 whole entry, looked up) above

[16] = target: Histamine H2 receptor (Cavia porcellus) (UniProt P47747); assay: Histamine H2 receptor antagonistic activity at concentrations of 0.03,0.1 and 0.3 uM on the isolated guinea pig right atrium.; format: functional, tissue-based; details: Cardiac atrium
[17] = target: T1, Adrenergic receptor alpha-1 (Rattus norvegicus, UniProt P15823+P23944+P43140); assay: as §1; format: functional, tissue-based; procedure, shortened: as §2
T1 sequence (P15823 whole entry): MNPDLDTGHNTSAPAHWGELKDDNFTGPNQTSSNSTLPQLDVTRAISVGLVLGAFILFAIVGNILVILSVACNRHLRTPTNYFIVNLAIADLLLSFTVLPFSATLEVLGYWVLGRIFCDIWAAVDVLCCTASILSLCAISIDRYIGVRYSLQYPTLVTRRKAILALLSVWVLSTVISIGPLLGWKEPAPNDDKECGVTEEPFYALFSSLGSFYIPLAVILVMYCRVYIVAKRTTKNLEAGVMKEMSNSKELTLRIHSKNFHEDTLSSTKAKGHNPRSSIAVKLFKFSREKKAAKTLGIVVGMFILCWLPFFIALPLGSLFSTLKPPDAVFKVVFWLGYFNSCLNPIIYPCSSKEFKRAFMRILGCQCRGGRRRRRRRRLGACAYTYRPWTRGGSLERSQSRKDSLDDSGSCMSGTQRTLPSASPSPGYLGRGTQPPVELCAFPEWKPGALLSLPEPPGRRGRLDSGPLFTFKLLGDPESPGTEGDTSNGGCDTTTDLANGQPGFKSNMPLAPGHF
T1 sequence (P23944 whole entry): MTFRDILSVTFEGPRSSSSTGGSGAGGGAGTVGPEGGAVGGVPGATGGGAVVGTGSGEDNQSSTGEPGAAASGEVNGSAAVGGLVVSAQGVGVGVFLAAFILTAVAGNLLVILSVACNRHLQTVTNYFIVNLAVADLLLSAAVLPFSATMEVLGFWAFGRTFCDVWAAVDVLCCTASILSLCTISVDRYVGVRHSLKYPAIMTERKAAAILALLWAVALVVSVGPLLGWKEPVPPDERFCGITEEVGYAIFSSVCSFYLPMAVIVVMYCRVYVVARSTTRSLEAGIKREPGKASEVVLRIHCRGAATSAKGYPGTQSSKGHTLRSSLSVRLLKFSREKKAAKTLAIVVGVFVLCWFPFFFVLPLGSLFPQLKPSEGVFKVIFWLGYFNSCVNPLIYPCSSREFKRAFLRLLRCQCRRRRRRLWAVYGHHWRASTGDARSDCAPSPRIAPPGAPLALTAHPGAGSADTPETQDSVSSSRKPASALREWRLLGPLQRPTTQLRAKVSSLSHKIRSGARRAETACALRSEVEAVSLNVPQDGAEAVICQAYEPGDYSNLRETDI
T1 sequence (P43140 whole entry): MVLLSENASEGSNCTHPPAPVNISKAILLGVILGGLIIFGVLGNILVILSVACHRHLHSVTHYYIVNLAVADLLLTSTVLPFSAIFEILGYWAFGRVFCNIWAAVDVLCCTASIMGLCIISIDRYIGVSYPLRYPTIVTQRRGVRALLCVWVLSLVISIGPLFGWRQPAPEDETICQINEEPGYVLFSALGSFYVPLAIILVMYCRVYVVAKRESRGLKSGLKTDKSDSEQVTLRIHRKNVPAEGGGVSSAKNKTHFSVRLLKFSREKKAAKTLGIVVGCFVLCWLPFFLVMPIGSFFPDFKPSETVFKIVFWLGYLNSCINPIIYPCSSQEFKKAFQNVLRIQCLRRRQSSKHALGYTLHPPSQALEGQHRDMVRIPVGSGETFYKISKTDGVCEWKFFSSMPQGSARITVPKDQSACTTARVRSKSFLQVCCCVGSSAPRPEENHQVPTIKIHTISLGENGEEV

[18] = target: Histamine H2 receptor (Cavia porcellus) (UniProt P47747); assay: Histamine H2 receptor antagonistic activity at a concentration of 30 uM on the isolated guinea pig right atrium.; format: functional, tissue-based; details: Cardiac atrium
[19] = Inhibition of the positive chronotropic response (H2-antagonism) of guinea pig right atrium relative to cimetidine.; format: functional, Cavia porcellus, Cardiac atrium
[20] = target: Histamine H1 receptor (Cavia porcellus, UniProt P31389); assay: (§7) Histamine H1 receptor antagonistic activity on the isolated guinea pig ileum determined by Schild plot.; format: functional, tissue-based; details: read-out: pA2 (converted); procedure, shortened: as §6
Histamine H1 receptor, sequence (P31389 whole entry): as the sequence (P31389 whole entry, looked up) above

[21] = target: Muscarinic acetylcholine receptor M3 (Cavia porcellus) (UniProt Q8VH26); assay: muscarinic acetylcholine receptor M3 antagonistic activity on the isolated guinea pig ileum determined by Schild plot.; format: functional, tissue-based; procedure, shortened: as §5
[22] = target: Histamine H2 receptor (Cavia porcellus) (UniProt P47747); assay: Histamine H2 receptor antagonistic activity at concentrations of 0.03 and 0.1 uM on the isolated guinea pig right atrium.; format: functional, tissue-based; details: Cardiac atrium
[23] = target: Muscarinic acetylcholine receptor M3 (Cavia porcellus, UniProt Q8VH26); assay: muscarinic acetylcholine receptor M3-antagonistic activity on the isolated guinea pig ileum determined by Schild plot.; format: functional, tissue-based; details: read-out: pA2 (converted); procedure, shortened: as §5
Muscarinic acetylcholine receptor M3, sequence (Q8VH26 whole entry): as the sequence (Q8VH26 1-587) above

[24] = target: Histamine H1 receptor (Cavia porcellus) (UniProt P31389); assay: as §7; format: functional, tissue-based; procedure, shortened: as §6
Target sequence in this assay (P31389 whole entry): as the sequence (P31389 whole entry, looked up) above

[25] = target: T2, Histamine H2 receptor (Cavia porcellus, UniProt P47747); assay: Histamine H2 receptor antagonistic activity on the isolated guinea pig right atrium.; details: read-out: pA2 (converted)
T2 sequence (P47747 whole entry): as the sequence (P47747 whole entry) above

[26] = target: T2, Histamine H2 receptor; assay: Inhibition of [125I]APT binding to H2 receptors in guinea pig cerebral membranes.; format: cell membranes
Procedure, shortened: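 Striatal membranes from male Hartley guinea pigs (200-300 g) in 50 mM sodium/potassium phosphate, pH 7.5, with 0.1% gelatin. Stopped with cold buffer containing 0.1% BSA, then filtered on polyethylenimine-treated glass-fiber filters and γ-counted. Azido compounds handled under dim light.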

[27] = target: Histamine H2 receptor (Cavia porcellus) (UniProt P47747); assay: Histamine H2 receptor antagonistic activity at concentrations of 0.1,0.3 and 1 uM on the isolated guinea pig right atrium.; format: functional, tissue-based; details: Cardiac atrium
[28] = target: Muscarinic acetylcholine receptor M3 (Cavia porcellus) (UniProt Q8VH26); assay: Muscarinic acetylcholine receptor M3 antagonistic activity at concentrations of 10 and 30 uM on the isolated guinea pig iluem.; format: functional; procedure, shortened: as §5
[29] = target: Histamine H2 receptor (Cavia porcellus) (UniProt P47747); assay: Histamine H2 receptor antagonism at a concentration of 1 umolar on the isolated guinea pig right atrium.; format: functional, tissue-based; details: Cardiac atrium

- Relative potency [1]: 4360%
- pKB [2]: 8.04
SMILES: N#CN/C(=N\CCNc1ccccc1[N+](=O)[O-])NCCCCOc1cccc(CN2CCCCC2)c1

- pKB [3]: 7.62
- Relative potency [4]: 1480%
- Slope [5]: 1.25
- pKB [6]: 5.61
- pKB [7]: 7.57
SMILES: N#CN/C(=N\CCNC(=O)c1cccc(I)c1)NCCCOc1cccc(CN2CCCCC2)c1

- Relative potency [1]: 1120%
- pKB [8]: 7.45
SMILES: N#CN/C(=N\CCNc1ccccc1[N+](=O)[O-])NCCCOc1cccc(CN2CCCCC2)c1

- Slope [9]: 1.29
- pKB [10]: 4.77
- pA2 [11]: 6.06
- Relative potency [1]: 1440%
- Slope [12]: 0.9
- Slope [13]: 1.09
- pKB [14]: 5.49
- pKB [15]: 5.96
- pKB [16]: 7.52
- pA2 [17]: 5.59
SMILES: N#CN/C(=N\CCNC(=O)c1ccc(N)c(I)c1)NCCCOc1cccc(CN2CCCCC2)c1

- pKB [18]: 5.16
SMILES: N#CN/C(=N\CCCOc1cccc(CN2CCCCC2)c1)N1CCN(C(=O)c2ccccc2)CC1
- Relative potency [19]: 6%

- Kb [20]: 1.58 µM
- Relative potency [1]: 2460%
- Slope [21]: 1.04
- pKB [22]: 7.79
- Kb [23]: 1.7 µM
- Slope [24]: 0.91
- Kb [25]: 0.0162 µM
SMILES: N#CN/C(=N\CCNC(=O)c1cc(I)c(N)c(I)c1)NCCCOc1cccc(CN2CCCCC2)c1

- Kb [20]: 26.9 µM
- Relative potency [4]: 660%
- Slope [12]: 1.09
- Slope [5]: 0.88
- Ki [26]: 0.00977 µM
- pKB [27]: 7.28
- pKB [28]: 5.16
- pKB [29]: 7.22
SMILES: N#CN/C(=N\CCNC(=O)c1ccc(N)cc1)NCCCOc1cccc(CN2CCCCC2)c1 [AMINOPOTENTIDINE]
